Assay results reported in ChEMBL document CHEMBL1134217, “Addressing the stability of C-capped dipeptide efflux pump inhibitors that potentiate the activity of levofloxacin in Pseudomonas aeruginosa” (Bioorg Med Chem Lett, 2001).
≈ marks a conversion by molar mass, not a printed value. Peptide text beside a SMILES is read from it.

Columns and labels:
Pseudomonas aeruginosa [1] = assay: Minimum concentration of compound required to reduce the MIC of levofloxacin 8-fold in PAM 1032 strain of Pseudomonas aeruginosa that over expresses MexAB-OprM efflux pump; format: functional
How it was run: (§1)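 Levofloxacin MICs were measured on PAM 1032 (MexAB-OprM overexpressor) with and without efflux pump inhibitor. MPC₈ is the lowest inhibitor concentration that cuts the levofloxacin MIC 8-fold.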

[2] = Stability in rat serum measured as % recovery at 10 min; format: ADME; conditions: read-out: Recovery
How it was run: (§2)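 Compounds were incubated in rat serum at 37 °C, with a parallel incubation in H₂O as control. At each time point, 70% trichloroacetic acid and CH₃CN were added dropwise. Unchanged compound was quantified by HPLC and reported as % recovery, averaged from two or more experiments.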

[3] = Stability in rat serum measured as % recovery at 1 min; format: ADME; conditions: read-out: Recovery; how it was run: as §2
[4] = Stability in rat serum measured as % recovery at 5 min; format: ADME; conditions: read-out: Recovery; how it was run: as §2
Pseudomonas aeruginosa [5] = assay: Minimum inhibitory concentration required to inhibit growth of PAM 1032 strain of Pseudomonas aeruginosa that over expresses MexAB-Opr M efflux pump; format: functional
How it was run: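 Intrinsic antibacterial activity was checked by measuring the MIC of the efflux pump inhibitor alone, without levofloxacin, against P. aeruginosa PAM 1032, which overexpresses MexAB-OprM.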

[6] = Stability in rat serum measured as % recovery at 3 min; format: ADME; conditions: read-out: Recovery; how it was run: as §2
Pseudomonas aeruginosa [7] = assay: Compound was evaluated in PAM 1032 strain of Pseudomonas aeruginosa for its effect on levofloxacin (40 ug/mL) potentiation; format: functional
How it was run: (§3)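 Levofloxacin MIC read against P. aeruginosa PAM 1032, a laboratory strain overexpressing the MexAB-OprM pump, with the efflux pump inhibitor held at fixed levels of […].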

Pseudomonas aeruginosa [8] = assay: Compound was evaluated in PAM 1032 strain of Pseudomonas aeruginosa for its effect on levofloxacin ( 10 ug/mL) potentiation; format: functional; how it was run: as §3
Pseudomonas aeruginosa [9] = assay: Compound was evaluated in PAM 1032 strain of Pseudomonas aeruginosa for its effect on levofloxacin ( 5 ug/mL) potentiation; format: functional; how it was run: as §3
Pseudomonas aeruginosa [10] = assay: Compound was evaluated in PAM 1032 strain of Pseudomonas aeruginosa for its effect on levofloxacin (ug/mL) potentiation; format: functional; how it was run: as §3
Pseudomonas aeruginosa [11] = assay: Compound was evaluated in PAM 1032 strain of Pseudomonas aeruginosa for its effect on levofloxacin (20 ug/mL) potentiation; format: functional; how it was run: as §3
[12] = Stability in rat serum measured as % recovery at 5 mins; format: ADME; conditions: read-out: Recovery
How it was run: (§4)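 Incubated at 37 °C in rat serum for the stated time, in parallel with a water control. Samples quenched dropwise with 70% trichloroacetic acid plus acetonitrile, then analysed by HPLC. Value is % recovery of unchanged compound, averaged over two or more experiments. Phe-Arg-β-naphthylamine (MC-207,110) served as positive control.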

[13] = Stability in rat serum measured as % recovery at 10 mins; format: ADME; conditions: read-out: Recovery; how it was run: as §4
[14] = Stability in rat serum measured as % recovery at 2 hr; format: ADME; conditions: read-out: Recovery; how it was run: as §4
[15] = Stability in rat serum measured as % recovery at 3 mins; format: ADME; conditions: read-out: Recovery; how it was run: as §4
Pseudomonas aeruginosa [16] = assay: Minimum concentration of compound required to reduce the MIC of levofloxacin 8-fold in PAM 1032 strain of Pseudomonas aeruginosa tha over expresses MexAB-Opr M efflux pump; format: functional; how it was run: as §1

Row | Compound | MPC (Pseudomonas aeruginosa [1]) | remaining at 10 min [2] | remaining at 1 min [3] | remaining at 5 min [4] | MIC (Pseudomonas aeruginosa [5]) | remaining at 0.05 h [6] | MIC (Pseudomonas aeruginosa [7]) | MIC (Pseudomonas aeruginosa [8]) | MIC (Pseudomonas aeruginosa [9]) | MIC (Pseudomonas aeruginosa [10]) | MIC (Pseudomonas aeruginosa [11]) | remaining at 5 min [12] | remaining at 10 min [13] | remaining at 2 h [14] | remaining at 0.05 h [15] | MPC (Pseudomonas aeruginosa [16])
1 | NCCC[C@H](N)C(=O)N[C@@H](Cc1ccccc1)C(=O)Nc1ccc2ccccc2c1 | 10 µg/mL | 38% | 100% | 76% | 512 µg/mL (≈ 1270 µM) | 87% |  |  |  |  |  |  |  |  |  | 
2 | NCCC[C@H](N)C(=O)N[C@H](CCc1ccccc1)C(=O)Nc1cnc2ccccc2c1 | 20 µg/mL |  |  |  |  |  | 0.125 µg/mL | 1 µg/mL | 2 µg/mL | 4 µg/mL | 0.5 µg/mL |  |  |  |  | 
3 | NCCC[C@H](NC(=O)[C@@H](N)Cc1ccccc1)C(=O)Nc1ccc2ccccc2c1 | 5 µg/mL | 36% | 100% | 64% | 512 µg/mL (≈ 1270 µM) | 80% |  |  |  |  |  |  |  |  |  | 
4 | NCCC[C@H](N)C(=O)N[C@@H](CCc1ccccc1)C(=O)Nc1cnc2ccccc2c1 | 10 µg/mL |  |  |  |  |  | 0.015 µg/mL | 0.5 µg/mL | 4 µg/mL | 4 µg/mL | 0.06 µg/mL |  |  |  |  | 
5 | NCCC[C@@H](N)C(=O)N[C@H](CCc1ccccc1)C(=O)Nc1cnc2ccccc2c1 | 20 µg/mL |  |  |  |  |  | 0.125 µg/mL | 2 µg/mL | 4 µg/mL | 4 µg/mL | 0.125 µg/mL |  |  |  |  | 
6 | N=C(N)NCCC[C@H](NC(=O)[C@@H](N)Cc1ccccc1)C(=O)Nc1ccc2ccccc2c1 [PABETAN] (HELM PEPTIDE1{F.R.[c1ccc2cc(N[*:1])ccc2c1]}$$$$V2.0) | 10 µg/mL |  | 100% |  | > 512 µg/mL |  |  |  |  |  |  | 55% | 25% | 0% | 73% | 
7 | NCCC[C@@H](N)C(=O)N[C@@H](CCc1ccccc1)C(=O)Nc1cnc2ccccc2c1 | 10 µg/mL | 100% | 100% | 98% | > 512 µg/mL | 98% | 0.015 µg/mL | 0.125 µg/mL | 1 µg/mL | 4 µg/mL | 0.03 µg/mL |  |  | 95% |  | 10 µg/mL
8 | CN(C(=O)[C@@H](N)Cc1ccccc1)[C@@H](CCCN)C(=O)Nc1ccc2ccccc2c1.O=C(O)C(F)(F)F.O=C(O)C(F)(F)F | 5 µg/mL | 97% | 100% | 100% | 256 µg/mL | 99% |  |  |  |  |  |  |  |  |  | 
9 | NCCC[C@H](NC(=O)[C@@H](N)CCc1ccccc1)C(=O)Nc1cnc2ccccc2c1 | 10 µg/mL |  |  |  |  |  | 0.03 µg/mL | 0.06 µg/mL | 1 µg/mL | 4 µg/mL | 0.03 µg/mL |  |  |  |  | 
